In assay [1] the target is Serine-protein kinase ATM (Homo sapiens) (UniProt Q13315). The assay is described as follows: Inhibition of human recombinant ATM at 15 nM in presence of ATP by radiometric assay relative to control. The gist of the method: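 Panel of 327 recombinant human kinases, each assayed in vitro by radiometric activity assay in duplicate at a single inhibitor concentration per compound, chosen with reference to its ULK1 inhibition. Activity remaining was expressed as percent of vehicle control, and percent inhibition was calculated as 100 minus percent activity remaining.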

The target in assay [2] is Serine/threonine-protein kinase PAK 1 (Homo sapiens) (UniProt Q13153). The assay is described as follows: Inhibition of human recombinant PAK1 at 40 nM in presence of ATP by radiometric assay relative to control.
Assay [3] deals with T1, Bone morphogenetic protein receptor type-2 (Homo sapiens) (UniProt Q13873).
T1 sequence (whole entry): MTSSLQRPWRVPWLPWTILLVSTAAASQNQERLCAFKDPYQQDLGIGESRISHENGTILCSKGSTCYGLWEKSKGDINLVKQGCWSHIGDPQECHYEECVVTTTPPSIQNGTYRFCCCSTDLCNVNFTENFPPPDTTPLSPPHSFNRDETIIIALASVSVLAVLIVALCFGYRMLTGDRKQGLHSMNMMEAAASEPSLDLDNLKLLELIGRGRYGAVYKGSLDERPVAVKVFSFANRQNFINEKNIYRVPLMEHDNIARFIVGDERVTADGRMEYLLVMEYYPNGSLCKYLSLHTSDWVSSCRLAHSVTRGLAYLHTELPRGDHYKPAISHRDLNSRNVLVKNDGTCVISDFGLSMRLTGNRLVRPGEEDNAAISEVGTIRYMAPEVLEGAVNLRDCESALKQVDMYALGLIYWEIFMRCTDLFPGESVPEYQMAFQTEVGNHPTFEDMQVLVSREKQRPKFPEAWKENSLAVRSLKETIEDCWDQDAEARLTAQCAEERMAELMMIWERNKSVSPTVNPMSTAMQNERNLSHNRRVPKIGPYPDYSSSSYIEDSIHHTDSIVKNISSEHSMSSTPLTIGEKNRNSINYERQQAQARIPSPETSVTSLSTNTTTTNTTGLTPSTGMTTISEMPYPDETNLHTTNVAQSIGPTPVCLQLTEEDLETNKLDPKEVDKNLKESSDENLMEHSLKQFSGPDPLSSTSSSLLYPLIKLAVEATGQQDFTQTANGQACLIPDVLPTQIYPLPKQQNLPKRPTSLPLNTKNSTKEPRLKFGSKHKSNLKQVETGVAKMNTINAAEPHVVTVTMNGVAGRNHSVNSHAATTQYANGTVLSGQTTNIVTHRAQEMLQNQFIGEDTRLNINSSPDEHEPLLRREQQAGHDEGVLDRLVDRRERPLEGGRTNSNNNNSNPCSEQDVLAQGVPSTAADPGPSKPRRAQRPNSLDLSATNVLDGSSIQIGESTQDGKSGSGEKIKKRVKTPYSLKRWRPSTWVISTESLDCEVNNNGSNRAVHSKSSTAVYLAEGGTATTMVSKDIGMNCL
As to the kind of experiment: Inhibition of human recombinant BMPR2 at 500 nM related to control ULK1.

Assay [4] deals with Serine/threonine-protein kinase pim-1 (Homo sapiens) (UniProt P11309). The assay is described as follows: Inhibition of human recombinant PIM1 at 500 nM related to control ULK1.
In assay [5] the target is T2, Tyrosine-protein kinase JAK3 (Homo sapiens) (UniProt P52333).
T2 sequence (whole entry): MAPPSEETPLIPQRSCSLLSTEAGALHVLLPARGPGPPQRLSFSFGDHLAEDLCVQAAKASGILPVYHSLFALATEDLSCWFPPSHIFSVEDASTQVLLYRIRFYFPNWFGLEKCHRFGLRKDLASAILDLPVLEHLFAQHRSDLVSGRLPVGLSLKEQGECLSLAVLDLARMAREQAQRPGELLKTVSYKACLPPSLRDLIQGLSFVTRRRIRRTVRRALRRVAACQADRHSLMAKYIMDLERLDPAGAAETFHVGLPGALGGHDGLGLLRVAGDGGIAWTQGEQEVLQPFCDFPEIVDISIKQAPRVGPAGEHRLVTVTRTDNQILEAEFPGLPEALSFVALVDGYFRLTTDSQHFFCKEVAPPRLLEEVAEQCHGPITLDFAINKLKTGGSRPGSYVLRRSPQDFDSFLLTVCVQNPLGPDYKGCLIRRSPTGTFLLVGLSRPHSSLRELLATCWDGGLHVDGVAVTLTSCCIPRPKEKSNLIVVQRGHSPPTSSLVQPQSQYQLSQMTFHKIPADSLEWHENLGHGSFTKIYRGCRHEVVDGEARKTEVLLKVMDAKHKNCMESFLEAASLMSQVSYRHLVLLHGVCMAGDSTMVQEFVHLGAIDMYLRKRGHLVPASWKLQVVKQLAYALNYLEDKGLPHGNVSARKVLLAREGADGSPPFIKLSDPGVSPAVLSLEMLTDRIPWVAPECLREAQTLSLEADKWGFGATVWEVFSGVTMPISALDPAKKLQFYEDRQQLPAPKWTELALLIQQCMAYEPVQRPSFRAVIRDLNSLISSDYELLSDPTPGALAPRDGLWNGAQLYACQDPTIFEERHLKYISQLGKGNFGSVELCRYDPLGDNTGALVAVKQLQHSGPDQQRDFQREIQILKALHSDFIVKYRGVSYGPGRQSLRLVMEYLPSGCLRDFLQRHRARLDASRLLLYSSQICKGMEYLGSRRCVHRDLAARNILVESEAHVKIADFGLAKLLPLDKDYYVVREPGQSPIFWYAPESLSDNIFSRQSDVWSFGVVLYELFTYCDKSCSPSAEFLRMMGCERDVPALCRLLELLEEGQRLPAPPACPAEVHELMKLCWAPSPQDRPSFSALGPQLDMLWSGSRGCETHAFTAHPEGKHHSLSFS
The assay is described as follows: Inhibition of human recombinant JAK3 at 500 nM related to control ULK1.

Usually inhibition stands for the relative decrease from the control value, in per cent.

Sequence of Serine/threonine-protein kinase PAK 1 (Homo sapiens) (Q13153 whole entry, looked up): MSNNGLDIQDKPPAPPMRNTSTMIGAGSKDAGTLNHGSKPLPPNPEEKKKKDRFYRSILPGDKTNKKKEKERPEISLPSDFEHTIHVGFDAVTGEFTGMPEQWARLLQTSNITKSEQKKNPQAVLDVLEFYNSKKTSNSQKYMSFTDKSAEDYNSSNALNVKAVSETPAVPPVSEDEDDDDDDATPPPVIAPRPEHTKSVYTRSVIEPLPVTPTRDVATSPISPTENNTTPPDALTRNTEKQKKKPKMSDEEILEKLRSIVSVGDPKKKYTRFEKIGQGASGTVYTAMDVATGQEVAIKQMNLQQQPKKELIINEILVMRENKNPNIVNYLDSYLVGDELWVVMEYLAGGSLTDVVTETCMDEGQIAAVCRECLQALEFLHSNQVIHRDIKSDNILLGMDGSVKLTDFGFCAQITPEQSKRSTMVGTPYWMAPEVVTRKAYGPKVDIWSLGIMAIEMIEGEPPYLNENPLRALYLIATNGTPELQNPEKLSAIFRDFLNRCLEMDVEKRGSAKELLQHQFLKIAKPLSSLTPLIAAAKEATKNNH
Sequence of Serine-protein kinase ATM (Homo sapiens) (Q13315 whole entry): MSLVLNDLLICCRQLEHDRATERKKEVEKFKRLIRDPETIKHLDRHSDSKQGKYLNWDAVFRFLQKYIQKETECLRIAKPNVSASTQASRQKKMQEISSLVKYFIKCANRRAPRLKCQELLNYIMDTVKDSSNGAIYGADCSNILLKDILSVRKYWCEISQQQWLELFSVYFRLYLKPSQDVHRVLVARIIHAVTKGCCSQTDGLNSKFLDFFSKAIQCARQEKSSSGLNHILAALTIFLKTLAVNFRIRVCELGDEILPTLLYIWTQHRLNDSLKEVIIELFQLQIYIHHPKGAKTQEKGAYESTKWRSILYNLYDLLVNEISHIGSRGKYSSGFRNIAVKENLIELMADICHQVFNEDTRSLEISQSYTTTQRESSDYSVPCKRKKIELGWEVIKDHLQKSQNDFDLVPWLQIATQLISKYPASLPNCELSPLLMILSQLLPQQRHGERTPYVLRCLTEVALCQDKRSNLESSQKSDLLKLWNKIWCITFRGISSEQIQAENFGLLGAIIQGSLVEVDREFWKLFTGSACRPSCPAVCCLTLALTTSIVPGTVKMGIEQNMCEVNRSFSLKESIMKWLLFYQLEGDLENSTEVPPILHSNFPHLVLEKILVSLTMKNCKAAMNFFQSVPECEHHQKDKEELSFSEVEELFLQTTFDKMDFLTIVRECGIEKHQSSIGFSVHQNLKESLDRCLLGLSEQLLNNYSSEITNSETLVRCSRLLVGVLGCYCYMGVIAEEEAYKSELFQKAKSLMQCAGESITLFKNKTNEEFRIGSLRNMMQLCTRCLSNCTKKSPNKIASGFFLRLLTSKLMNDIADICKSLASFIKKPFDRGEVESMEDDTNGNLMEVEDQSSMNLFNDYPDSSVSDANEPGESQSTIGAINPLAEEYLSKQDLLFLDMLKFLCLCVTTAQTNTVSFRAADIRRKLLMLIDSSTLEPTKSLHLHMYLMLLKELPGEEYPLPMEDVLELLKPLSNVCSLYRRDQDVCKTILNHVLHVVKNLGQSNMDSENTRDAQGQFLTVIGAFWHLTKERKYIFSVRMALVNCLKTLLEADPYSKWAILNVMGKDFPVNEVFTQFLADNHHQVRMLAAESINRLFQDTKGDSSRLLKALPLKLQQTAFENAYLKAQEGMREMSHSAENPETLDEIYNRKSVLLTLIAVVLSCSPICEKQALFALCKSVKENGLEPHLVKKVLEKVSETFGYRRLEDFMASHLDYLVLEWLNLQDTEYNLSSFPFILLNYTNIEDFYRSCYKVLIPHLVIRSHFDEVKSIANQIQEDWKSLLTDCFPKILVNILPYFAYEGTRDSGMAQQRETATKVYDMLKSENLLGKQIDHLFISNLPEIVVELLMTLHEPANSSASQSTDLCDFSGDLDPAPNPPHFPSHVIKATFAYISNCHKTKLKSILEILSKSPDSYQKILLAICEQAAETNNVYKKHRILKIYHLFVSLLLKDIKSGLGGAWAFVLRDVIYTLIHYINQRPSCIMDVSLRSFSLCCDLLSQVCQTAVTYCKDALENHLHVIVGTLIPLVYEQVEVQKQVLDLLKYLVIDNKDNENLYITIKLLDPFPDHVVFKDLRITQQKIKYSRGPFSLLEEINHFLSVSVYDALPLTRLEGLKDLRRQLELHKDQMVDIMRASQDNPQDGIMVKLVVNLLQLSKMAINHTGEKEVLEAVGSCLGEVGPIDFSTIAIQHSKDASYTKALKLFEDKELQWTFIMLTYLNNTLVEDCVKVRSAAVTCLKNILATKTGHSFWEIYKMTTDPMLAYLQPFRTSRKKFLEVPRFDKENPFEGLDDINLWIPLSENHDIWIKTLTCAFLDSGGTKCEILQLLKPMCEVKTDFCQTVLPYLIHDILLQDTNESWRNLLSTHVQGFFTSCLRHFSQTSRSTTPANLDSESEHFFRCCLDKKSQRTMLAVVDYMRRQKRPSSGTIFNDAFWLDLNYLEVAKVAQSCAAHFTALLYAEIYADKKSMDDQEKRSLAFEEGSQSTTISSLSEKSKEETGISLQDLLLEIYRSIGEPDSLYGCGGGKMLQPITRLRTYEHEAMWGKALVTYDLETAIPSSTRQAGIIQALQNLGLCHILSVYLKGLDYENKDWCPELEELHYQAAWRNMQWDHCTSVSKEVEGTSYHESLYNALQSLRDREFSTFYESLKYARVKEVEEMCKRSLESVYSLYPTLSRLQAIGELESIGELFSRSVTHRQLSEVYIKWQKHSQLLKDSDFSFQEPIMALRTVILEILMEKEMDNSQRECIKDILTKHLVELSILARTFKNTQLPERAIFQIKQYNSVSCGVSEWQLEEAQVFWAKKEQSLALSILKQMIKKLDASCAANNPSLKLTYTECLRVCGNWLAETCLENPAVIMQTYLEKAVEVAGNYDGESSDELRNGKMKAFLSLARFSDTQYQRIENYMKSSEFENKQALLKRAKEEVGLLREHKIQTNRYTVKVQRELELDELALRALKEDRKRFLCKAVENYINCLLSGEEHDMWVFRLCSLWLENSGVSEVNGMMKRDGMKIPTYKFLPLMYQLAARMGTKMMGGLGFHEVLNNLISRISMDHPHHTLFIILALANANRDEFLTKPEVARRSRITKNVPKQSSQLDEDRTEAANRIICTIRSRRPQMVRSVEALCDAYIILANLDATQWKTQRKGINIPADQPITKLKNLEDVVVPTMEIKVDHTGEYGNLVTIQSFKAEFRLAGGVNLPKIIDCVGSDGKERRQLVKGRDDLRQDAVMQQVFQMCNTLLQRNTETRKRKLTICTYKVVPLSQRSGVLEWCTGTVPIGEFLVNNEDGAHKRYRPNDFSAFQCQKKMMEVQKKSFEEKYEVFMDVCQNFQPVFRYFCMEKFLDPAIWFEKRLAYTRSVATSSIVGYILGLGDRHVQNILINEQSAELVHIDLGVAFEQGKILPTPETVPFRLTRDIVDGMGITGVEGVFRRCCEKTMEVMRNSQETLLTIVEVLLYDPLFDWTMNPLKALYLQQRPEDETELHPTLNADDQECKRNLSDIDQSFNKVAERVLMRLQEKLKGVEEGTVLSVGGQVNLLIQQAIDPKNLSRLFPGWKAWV
Sequence of Serine/threonine-protein kinase pim-1 (Homo sapiens) (P11309 whole entry, looked up): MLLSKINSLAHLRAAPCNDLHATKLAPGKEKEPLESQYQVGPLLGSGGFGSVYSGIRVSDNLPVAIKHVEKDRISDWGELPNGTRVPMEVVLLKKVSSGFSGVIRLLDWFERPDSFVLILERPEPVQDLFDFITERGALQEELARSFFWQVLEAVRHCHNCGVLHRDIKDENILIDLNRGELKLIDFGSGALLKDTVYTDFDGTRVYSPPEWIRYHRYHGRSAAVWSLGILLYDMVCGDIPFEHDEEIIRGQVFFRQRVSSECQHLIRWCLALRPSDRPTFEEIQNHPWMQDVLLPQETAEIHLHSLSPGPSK

`CC(C)[C@H](NC(=O)c1cc(-c2cnn3cc(-c4ccc(OCCN5CCCCC5)cc4)cnc23)cs1)C(F)(F)F`: the inhibition in assay [1] came out at 6%.

`O=C(N[C@@H](C1CC1)C(F)(F)F)c1cc(-c2cnn3cc(-c4ccc(F)cc4)cnc23)cs1`: the inhibition in assay [2] came to 0%.

As to `CNC(=O)c1ccccc1Oc1nc(Nc2cc(OC)c(OC)c(OC)c2)ncc1Br`, the results for the fold change (FC) in assay [3], in assay [4] and in assay [5] were 0, 0.03 and 0.28, respectively.

The values above are taken from ChEMBL document CHEMBL5653631, “A Potent and Selective ULK1 Inhibitor Suppresses Autophagy and Sensitizes Cancer Cells to Nutrient Stress” (iScience, 2018).
